Data set [1] concerns Mus musculus. Kind of data set: Antiinflammatory activity in Swiss albino mouse peritonitis model assessed as reduction in thioglycollate-induced of leukocyte migration at 300 umol/kg, po administered 1 hr before thioglycollate challenge measured after 4 hrs. Type of data set: functional, organism-based. The essentials: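 Mice dosed at 300 μmol/kg po in arabic gum, then 1 h later given 1 mL 3% thioglycollate ip. Killed at 4 h, peritoneum washed with 1.5 mL cold PBS; exudate cells recovered and total cells counted in Neubauer chamber; exudate >98% neutrophils. Mean ± SEM, at least six animals, ANOVA/Dunnett vs vehicle.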

Data set [2] deals with Mus musculus. Briefly: Antiinflammatory activity in Swiss albino mouse assessed as inhibition of capsaicin-induced ear edema at 300 umol/kg, po administered 1 hr before capsaicin challenge measured after 30 mins relative to control. Type of data set: functional. The essentials:
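Female Swiss mice, 8 weeks old, groups of six; oral dosing at 300 μmol/kg as suspension in arabic gum, vehicle controls 10 mL/kg po; left ear given acetone. Killed 30 min after capsaicin; 7 mm ear punches weighed, edema = treated right minus untreated left ear weight; % inhibition vs vehicle control; mean ± SEM, n = 8, ANOVA/Dunnett.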

Data set [3] relates to Salmonella typhimurium. Kind of data set: Mutagenic activity in Salmonella Typhimurium TA100 preincubated for 20 to 30 mins. Format: toxicity, organism-based. Particulars: salmonella enterica subsp. enterica serovar typhimurium.
In data set [4] the test system is Salmonella typhimurium. Briefly: Mutagenic activity in Salmonella Typhimurium TA102 preincubated for 20 to 30 mins. Type of data set: toxicity, organism-based. Particulars: salmonella enterica subsp. enterica serovar typhimurium.
Data set [5] relates to Blood. Briefly: Genotoxicity in mouse peripheral blood by micronucleus test. Type of data set: toxicity, tissue-based.
Data set [6] is described as follows: Antiinflammatory activity in knockout-transgenic sickle cell mouse monocytes assessed as TNFalpha level at 300 uM administered 30 mins before LPS challenge measured after […] by ELISA. Type of data set: functional, Monocyte. The essentials:
(§1)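 Blood drawn by intracardiac puncture from anesthetized adult knockout-transgenic sickle cell mice; mononuclear cells isolated on Ficoll, adhered 2 h in DMEM + 10% calf serum (5% CO2, 37 °C), monocyte purity >90% by May-Giemsa. Compounds (100 or 300 μM; dexamethasone 1 μM) added 30 min before LPS 1 μg/mL; supernatant TNFα by ELISA after 20 h. Mean ± SEM, N ≥ 4 experiments.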

A short description of data set [7]: Antiinflammatory activity in knockout-transgenic sickle cell mouse monocytes assessed as TNFalpha level at 100 uM administered 30 mins before LPS challenge measured after […] by ELISA. Format: functional, Monocyte. The essentials:
as §1
A general note: ELISA stands for enzyme-linked immunosorbent assay.

Data set [8] concerns Mus musculus. Briefly: Antinociceptive activity in Swiss albino mouse assessed as reduction in acetic acid-induced abdominal constrictions at 100 umol/kg, po administered 1 hr before acetic acid challenge measured for 20 mins relative to control. Type of data set: functional, Abdomen. Further details: scale not given: the % may be the effect or the level left. Put shortly: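 Constrictions counted for 20 min starting 10 min after injection; % inhibition vs vehicle group; mean ± SEM, 10 animals per group, Student's t test.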

The nature of data set [9]: Antiinflammatory activity in knockout-transgenic sickle cell mouse monocytes assessed as inhibition of LPS-induced TNFalpha production at 100 uM administered 30 mins before LPS challenge […]. Type of data set: functional, Monocyte.
Data set [10] is described as follows: Antiinflammatory activity in knockout-transgenic sickle cell mouse monocytes assessed as inhibition of LPS-induced TNFalpha production at 300 uM administered 30 mins before LPS challenge […]. Type of data set: functional, Monocyte.
Data set [11] in a line: Antiinflammatory activity in knockout-transgenic sickle cell mouse monocytes assessed as inhibition of LPS-induced TNFalpha production at 1 uM administered 30 mins before LPS challenge […]. Type of data set: functional, Monocyte.

The source made the active and inactive calls. The calls are words filed in the database; no cut-off is given here.

As usually defined, the inhibition in vivo is the drop in the measured response relative to a control, in per cent. Take `O=C1c2ccccc2C(=O)N1c1ccc(CCO[N+](=O)[O-])cc1`: the outcome in [1] was Active. Also, in data set [2], the inhibition in vivo at 300 µmol/kg amounted to 43%. For the same compound, the Activity result in data set [3], in data set [4] and in [5] was “Non-toxic” in each case.

For the compound `O=C1c2ccccc2C(=O)N1CO[N+](=O)[O-]`, the result in data set [1] was Active. Further, the inhibition in vivo at 300 µmol/kg in data set [2] is 43%. In addition, the Activity result in data set [3], in data set [4] and in data set [5] was “Non-toxic” throughout.

With `NC(=O)NO` [HYDROXYUREA], the Activity in [6] is 579.8 pg/mL; in data set [7], 463.3 pg/mL.

For the compound `O=C1c2ccccc2C(=O)N1CCO[N+](=O)[O-]`, in [1], the outcome was Active. The Activity is given as 25% in data set [8], “Non-toxic” in data set [3], “Non-toxic” in data set [4] and “Non-toxic” in [5]. In data set [2], the inhibition in vivo at 300 µmol/kg is 43%.

Regarding `O=C1c2ccccc2C(=O)N1c1cccc(CO[N+](=O)[O-])c1`, the “inhibition (INH)” value in data set [9] is 45%; in [10] it was 91%. Moreover, the outcome in data set [1] was Active. Moreover, in [2], the inhibition in vivo at 300 µmol/kg came out at 65%. Besides, the Activity result in data set [3], in data set [4] and in data set [5] was “Non-toxic” each time.

For `O=C1CCC(N2C(=O)c3ccccc3C2=O)C(=O)N1CO[N+](=O)[O-]` (stereo unspecified), in data set [1], the result was Active. Besides, the inhibition in vivo at 300 µmol/kg in [2] is 43%. The Activity result in data set [3], in data set [4] and in data set [5] was “Non-toxic” throughout.

Take `C[C@@H]1C[C@H]2[C@@H]3CCC4=CC(=O)C=C[C@]4(C)[C@@]3(F)[C@@H](O)C[C@]2(C)[C@@]1(O)C(=O)CO` [DEXAMETHASONE]: the “inhibition (INH)” value in data set [11] came out at 83%.

Consider `O=C1c2ccccc2C(=O)N1c1ccc(CO[N+](=O)[O-])cc1`, for which the results for the “inhibition (INH)” value in [9] and in data set [10] were 67% and 84%, respectively. Besides, the result in data set [1] was Active. For the same compound, the Activity in data set [8] was 66%; in data set [3], “Non-toxic”; in [4], “Non-toxic”; in [5], “Non-toxic”. Further, in data set [2], the inhibition in vivo at 300 µmol/kg amounted to 43%.

Take `COc1ccc2c(c1)c(CC(=O)O)c(C)n2C(=O)c1ccc(Cl)cc1`: in [2], the inhibition entry is “Active”.

Consider `Cc1c(N(C)CS(=O)(=O)O)c(=O)n(-c2ccccc2)n1C`, for which the result in [8] (Abdomen) was inactive.

Source of the values: ChEMBL document CHEMBL1821727, “Design, synthesis, and pharmacological evaluation of novel hybrid compounds to treat sickle cell disease symptoms” (J Med Chem, 2011).
